# Experimental data collected from several papers.
# Each line is one published result; the experiments were not run side by side.
# Cell line: A549
# Effect on: cell growth or viability
Structure (SMILES),method,time,IC50
O=C1/C(=C/c2ccc3ccccc3c2O)NC(=S)N1c1ccccc1,MTT,,5.2 µg/mL
CC(C)[C@H](NC(=O)[C@H](Cc1c[nH]c2ccccc12)NC(=O)[C@H](Cc1c[nH]cn1)NC(=O)[C@H](CCCNC(=N)N)NC(=O)[C@H](CCCNC(=N)N)NC(=O)[C@H](Cc1c[nH]c2ccccc12)NC(=O)[C@H](Cc1c[nH]c2ccccc12)NC(=O)[C@H](Cc1c[nH]cn1)NC(=O)[C@H](Cc1c[nH]c2ccccc12)NC(=O)[C@H](CCCNC(=N)N)NC(=O)[C@@H](N)CCCCN)C(=O)N[C@H](C(=O)N[C@@H](Cc1c[nH]c2ccccc12)C(N)=O)C(C)C,MTT,24 h,106 µM
CCCCC(=O)Nc1ccc(-c2ccc3ncn(CCF)c(=O)c3c2)cn1,CCK-8,72 h,> 10 µM
CC(=O)Nc1nc2cc(-c3ccc4ncn(Cc5ccccc5)c(=O)c4c3)ccc2s1,MTT,72 h,> 20 µM
Cc1ccc(NNc2nc3ccc(Br)cc3c(=O)n2-c2ccccc2)cc1,MTT,48 h,17.4 µM
CCCCn1cnc2ccc(-c3ccc(NC(=O)Nc4ccc(C(F)(F)F)cc4)nc3)cc2c1=O,CCK-8,72 h,> 10 µM
CC(C)[C@@H]1NC(=O)[C@@H](CCCNC(=N)N)NC(=O)[C@H]([C@@H](C)O)NC(=O)[C@@H](CCCN)NC(=O)[C@H](Cc2ccccc2)NC(=O)[C@@H](Cc2ccccc2)NC1=O,ATP luminescence,72 h,> 100 µM
NS(=O)(=O)c1ccc(-n2nc(C(=O)NN=Cc3ccc(O)cc3)cc2-c2ccccc2)cc1,fluorescence,48 h,7.9 µM
OC1CCN(c2ccc(/C=N/NC(=S)Nc3cccc(Cl)c3Cl)cc2)CC1,MTT,24 h,0.58 µM
C/C(=N\N=C(/C)c1c(O)c2ccccc2oc1=O)c1c(O)c2ccccc2oc1=O,MTT,48 h,39.5 µM
CCCCC(=O)Nc1ccc(-c2ccc3ncn(CCC)c(=O)c3c2)c(C)n1,CCK-8,72 h,> 10 µM
CCc1oc2cc(S(=O)(=O)Nc3ccc(S(=O)(=O)Nc4nccs4)cc3)ccc2c1C(=O)c1cc(Br)c(O)c(Br)c1,MTT,96 h,226 µM
CCCn1cnc2ccc(-c3ccc(N4CCCCCCC4=O)nc3)cc2c1=O,CCK-8,72 h,> 10 µM
CNC(=O)c1cc(Oc2ccc(NC(=O)Nc3ccc(Cl)c(C(F)(F)F)c3)cc2)ccn1,MTT,48 h,12.2 µM
O=C(N[C@@H](CSCc1ccccc1)C(=O)NO)c1ccccc1,MTT,48 h,201 µM
CCCn1cnc2ccc(-c3ccc(NC(=O)c4ccccc4)nc3)cc2c1=O,CCK-8,72 h,0.12 µM
CSc1ccc(CNc2ccc(C(=O)O)cc2)cc1,resazurin,72 h,> 100 µM
Cc1ccccc1NC(=O)Nc1ccc(-c2ccc3ncn(Cc4ccccc4)c(=O)c3c2)cn1,CCK-8,72 h,0.98 µM
O=C(Nc1ccc(F)cc1)Nc1nc2cc(-c3ccc4ncn(CCC5CCCCC5)c(=O)c4c3)ccc2s1,MTT,72 h,9.1 µM
CN1CCC(NC2CCc3[nH]c4c(C(N)=O)ccc(-c5ccccc5Cl)c4c3C2)CC1 (centres unmarked),,,0.0301 µM
COc1ccccc1CNc1ccc(C(=O)O)cc1,resazurin,72 h,> 100 µM
O=C(Nc1cccc(F)c1)Nc1nc2cc(-c3ccc4ncn(CCN5CCOCC5)c(=O)c4c3)ccc2s1,MTT,72 h,> 20 µM
CCCn1cnc2ccc(-c3ccc(N4CCCCCC4=O)nc3)cc2c1=O,CCK-8,72 h,> 10 µM
